The source made the active and inactive calls. No cut-off for these calls is given here. Square brackets hold non-standard residues; d marks the D form. Peptide text beside a SMILES is read from it. Phg = N[C@H](C(=O)O)c1ccccc1; NMeA = CN[C@@H](C)C(=O)O
What was measured:
MDA-MB-231 = test: Cytotoxicity against human MDA-MB-231 cells assessed as cell viability after by MTT assay; type: functional
Outline: (§1)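 MTT viability assay. MDA-MB-231 cells were seeded at 1 × 10⁴ cells/well and MCF-7 cells at 2 × 10⁴ cells/well, then held 24 h at 37 °C in 5% CO₂. Medium was replaced with treatments; vehicle controls received matched DMSO. After 72 h, MTT (10 mg/ml stock) was added for 2 h in the dark. Formazan was dissolved in DMSO and read at 550 nm. Viability relative to untreated control at 100 µM.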

MCF7 = test: Cytotoxicity against human MCF7 cells assessed as cell viability after by MTT assay; type: functional; outline: as §1
[1] = biological target: E3 ubiquitin-protein ligase XIAP (Homo sapiens, UniProt P98170); test: Binding affinity to XIAP BIR3-domain (unknown origin)
Sequence of E3 ubiquitin-protein ligase XIAP (P98170 whole entry): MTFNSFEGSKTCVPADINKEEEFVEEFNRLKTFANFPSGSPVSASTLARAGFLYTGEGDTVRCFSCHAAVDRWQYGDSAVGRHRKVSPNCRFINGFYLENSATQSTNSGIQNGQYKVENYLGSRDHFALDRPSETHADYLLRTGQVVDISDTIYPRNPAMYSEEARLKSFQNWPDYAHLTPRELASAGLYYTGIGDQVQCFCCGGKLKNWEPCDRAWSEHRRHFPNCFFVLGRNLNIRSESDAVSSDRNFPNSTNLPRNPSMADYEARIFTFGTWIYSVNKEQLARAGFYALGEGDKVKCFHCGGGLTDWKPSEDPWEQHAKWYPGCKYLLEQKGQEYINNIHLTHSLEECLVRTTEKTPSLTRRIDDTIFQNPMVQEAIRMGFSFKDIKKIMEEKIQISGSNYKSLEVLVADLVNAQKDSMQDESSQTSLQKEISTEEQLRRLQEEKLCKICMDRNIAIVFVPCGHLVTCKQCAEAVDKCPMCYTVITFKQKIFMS

| Compound | Activity (MDA-MB-231) | Activity (MCF7) | Kd [1] |
| --- | --- | --- | --- |
| CN[C@@H](C)C(=O)N[C@H](C(=O)N1CCC[C@H]1C(=O)N[C@@H](Cc1ccccc1)C(=O)N[C@@H](Cc1ccc(O)cc1)C(N)=O)C(C)C (H-[NMeA]VPFY-NH2) | inactive | inactive | 0.04 µM |
| CC(C)[C@H](NC(=O)[C@H](C)N)C(=O)N1CCC[C@H]1C(=O)N[C@H](C(=O)N[C@@H](Cc1ccc(O)cc1)C(N)=O)c1ccccc1 (H-AVP[Phg]Y-NH2) | inactive | inactive | 0.03 µM |
| CN[C@@H](C)C(=O)N[C@H](C(=O)N1C[C@H](Oc2ccccc2)C[C@H]1C(=O)N[C@@H]1CCCc2ccccc21)C(C)(C)C | 58.1% | 70.8% | – |
| CN[C@@H](C)C(=O)N[C@H](C(=O)N1C[C@H](c2ccccc2)C[C@H]1C(=O)NC(c1ccccc1)c1ccccc1)C(C)(C)C | 50.1% | 62.3% | – |
| CN[C@@H](C)C(=O)N[C@H](C(=O)N1C[C@H](Oc2ccccc2)C[C@H]1C(=O)NC(c1ccccc1)c1ccccc1)C(C)(C)C | 50.3% | 58.6% | – |
| H-AVPFY-NH2 | inactive | inactive | 0.06 µM |
| CN[C@@H](C)C(=O)N[C@H](C(=O)N1C[C@H](c2ccccc2)C[C@H]1C(=O)N[C@@H]1CCCc2ccccc21)C(C)(C)C | 54.6% | 79.4% | – |

Source: ChEMBL document CHEMBL2412994, “Solid phase synthesis of Smac/DIABLO-derived peptides using a 'Safety-Catch' resin: identification of potent XIAP BIR3 antagonists” (Bioorg Med Chem, 2013)
